In PMC7330163 (Pharmacology Research & Perspectives, 2020):
Marks after values point to notes of the source that are not given here.

Assays:
[1] = system: Cyp3a2; experiment: Taqman mRNA upregulation in rat liver, 4-week toxicity study; assay type: in vivo, Sprague-Dawley rat; details: male rats, 4-week study
Summary of the method: (§1)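 Livers came from satellite-group rats of both sexes (n = 5–6) in the 4-week study, dosed once daily at 0, 50, 150, 450 or 1500 mg/kg in modified gelatine. Transcripts quantified by comparative Ct, normalised to 18S and to vehicle-treated controls; fold change = 2−ΔΔCT.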

[2] = Single-dose intravenous pharmacokinetics in rat; assay type: in vivo, Sprague-Dawley rat; details: for AUC / Vd / clearance / half-life: Sprague-Dawley, plasma, iv
[3] = system: CYP3A4; experiment: Induction of P450 enzyme activity in human hepatocytes; assay type: cell-based; details: up to 10 µmol/L
Summary of the method: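 Three batches of human hepatocyte monolayers were exposed for 48–89 h to test compound (DMSO stock diluted 1000-fold), with medium and fresh drug or vehicle renewed every 24 h; rifampicin and omeprazole as positive controls. Cells then washed with MEM, held 10 min at 37°C, and incubated with 200 µmol/L nifedipine for 2 h at 37°C, 5% CO2, as CYP3A4 activity marker.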

[4] = cited from earlier work
[5] = Single-dose oral pharmacokinetics in rat; assay type: in vivo; details: Sprague-Dawley, plasma
[6] = system: Cyp2c11; experiment: Taqman mRNA upregulation in rat liver, 8-day mechanistic follow-up study; assay type: in vivo, Sprague-Dawley rat; details: male rats, 8-day follow-up study, relative to vehicle control
Summary of the method: (§2)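 Male Sprague-Dawley rats (n = 4) were given 0, 5, 15 or 50 mg/kg daily for 8 days as a suspension in modified gelatine. Liver transcripts were normalised to 18S and to vehicle-treated rats by the ΔΔCT method; fold = 2−ΔΔCT.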

[7] = Toxicokinetics of the 4-week toxicity study in dog; assay type: in vivo, Beagle dog; details: for AUC0‐24 h (day 8/28): day 28
[8] = system: Cyp2c12; experiment: Taqman mRNA upregulation in rat liver; assay type: in vivo, Sprague-Dawley rat; details: either sex
[9] = system: Cyp2c13; experiment: Taqman mRNA upregulation in rat liver; assay type: in vivo, Sprague-Dawley rat; details: male-specific
[10] = Single-dose oral pharmacokinetics in dog; assay type: in vivo; details: male, Beagle, plasma
[11] = system: Cyp2c11; experiment: Taqman mRNA upregulation in rat liver, 4-week toxicity study; assay type: in vivo, Sprague-Dawley rat; details: male rats; for Upregulation of Cyp2c11 mRNA: 4-week study, relative to vehicle control
Summary of the method: as §1

[12] = system: Cyp3a12; experiment: Taqman mRNA upregulation in dog liver, 4-week toxicity study; assay type: in vivo, Beagle dog; details: 4 weeks; for increase in Cyp3a12 mRNA expression: 500 mg/kg
Summary of the method: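 Liver samples (n = 2–3) came from main-group Beagles of the 4-week study, dosed daily at 0, 5, 50 or 500 mg/kg in modified gelatine. Cyp3a12 transcript normalised to 18S and to vehicle-treated dogs (ΔΔCT); fold = 2−ΔΔCT.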

[13] = system: Cyp2c6; experiment: Taqman mRNA upregulation in rat liver, 4-week toxicity study; assay type: in vivo, Sprague-Dawley rat; details: 4-week study
Summary of the method: as §1

[14] = system: CYP1A2; experiment: Induction of P450 mRNA in human hepatocytes; assay type: cell-based; details: up to 10 µmol/L
Summary of the method: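 Three human hepatocyte batches were cultured as monolayers and treated for 48–89 h with test compound, diluted 1000-fold from DMSO stock, or vehicle. Medium with fresh drug renewed every 24 h; rifampicin and omeprazole served as positive controls. CYP mRNA then measured.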

[15] = system: Cyp2c6; experiment: Taqman mRNA upregulation in rat liver, 8-day mechanistic follow-up study; assay type: in vivo, Sprague-Dawley rat; details: male rats, 8-day follow-up study, relative to vehicle control
Summary of the method: as §2

[16] = Toxicokinetics of the 4-week toxicity study in rat; assay type: in vivo, Sprague-Dawley rat; details: for AUC0‐24 h (day 8/28): day 28

SMILES: CCCNS(=O)(=O)Nc1ncnc(OCCOc2ncc(Br)cn2)c1-c1ccc(Br)cc1 [macitentan]
- Upregulation of Cyp3a2 mRNA ([1]; 50 mg/kg daily, relative to vehicle control = 1.00): 3.65 ± 1.03
- Upregulation of Cyp3a2 mRNA ([1]; 150 mg/kg daily, relative to vehicle control): 4.53 ± 1.31
- Upregulation of Cyp3a2 mRNA ([1]; 450 mg/kg daily, relative to vehicle control): 5.21 ± 1.33
- Upregulation of Cyp3a2 mRNA ([1]; 1500 mg/kg daily, relative to vehicle control): 6.50 ± 2.40
- T 1/2 ([2]; F, 0.3 mg/kg single iv, geometric mean (range)): 8.9 (6.6‐12) h
- AUC ([2]; female, 0.3 mg/kg): 2990 ng·h/mL
- Vd ([2]; female, 0.3 mg/kg): 1.4 L/kg
- clearance ([2]; female, 0.3 mg/kg): 2 mL/min/kg
- half-life ([2]; female, 0.3 mg/kg): 8.9 h
- AUC ([2]; male, 0.1 mg/kg): 270 ng·h/mL
- Vd ([2]; male, 0.1 mg/kg): 1.6 L/kg
- clearance ([2]; male, 0.1 mg/kg): 6.5 mL/min/kg
- half-life ([2]; male, 0.1 mg/kg): 3.8 h
- AUC ([2]; male, 0.3 mg/kg): 610 ng·h/mL
- Vd ([2]; male, 0.3 mg/kg): 1.2 L/kg
- clearance ([2]; male, 0.3 mg/kg): 8.2 mL/min/kg
- half-life ([2]; male, 0.3 mg/kg): 1.9 h
- CL in female rats as percent of the value in male animals ([2]; single iv): 25%
- increase in CYP3A4 enzyme activity [3]: fivefold
- aqueous solubility [4]: low aqueous solubility
- AUC ([5]; female, 3 mg/kg): 18400 ng·h/mL
- Cmax ([5]; female, 3 mg/kg): 850 ng/mL
- Tmax ([5]; female, 3 mg/kg): 8 h
- bioavailability ([5]; female, 3 mg/kg): 62%
- AUC ([5]; male, 3 mg/kg): 3240 ng·h/mL
- Cmax ([5]; male, 3 mg/kg): 380 ng/mL
- Tmax ([5]; male, 3 mg/kg): 6 h
- bioavailability ([5]; male, 3 mg/kg): 53%
- AUC ([5]; male, 30 mg/kg): 97400 ng·h/mL
- Cmax ([5]; male, 30 mg/kg): 7300 ng/mL
- Tmax ([5]; male, 30 mg/kg): 16 h
- Upregulation of Cyp2c11 mRNA ([6]; 5 mg/kg daily): 1.55 ± 0.22
- Upregulation of Cyp2c11 mRNA ([6]; 15 mg/kg daily): 1.65 ± 1.35
- Upregulation of Cyp2c11 mRNA ([6]; 50 mg/kg daily): 2.50 ± 0.85
- increase in AUC0‐24h from 50 to 500 mg/kg ([7]; 4-week toxicity study): 5.1 fold
- AUC ([7]; beagle, plasma, oral, 5 mg/kg): 17500 ng·h/mL
- AUC0‐24 h (day 1) ([7]; females, 5 mg/kg daily oral): 11.6 μg/mL"h
- AUC0‐24 h (day 8/28) ([7]; females, 5 mg/kg daily oral): 10.5 μg/mL"h
- AUC0‐24 h (day 1) ([7]; females, 50 mg/kg daily oral): 94.8 μg/mL"h
- AUC0‐24 h (day 8/28) ([7]; females, 50 mg/kg daily oral): 46.5 μg/mL"h
- AUC0‐24 h (day 1) ([7]; females, 500 mg/kg daily oral): 504 μg/mL"h
- AUC0‐24 h (day 8/28) ([7]; females, 500 mg/kg daily oral): 84.4 μg/mL"h
- AUC0‐24 h (day 1) ([7]; males, 5 mg/kg daily oral): 17.5 μg/mL"h
- AUC0‐24 h (day 8/28) ([7]; males, 5 mg/kg daily oral): 14.7 μg/mL"h
- AUC0‐24 h (day 1) ([7]; males, 50 mg/kg daily oral): 134 μg/mL"h
- AUC0‐24 h (day 8/28) ([7]; males, 50 mg/kg daily oral): 39.1 μg/mL"h
- AUC0‐24 h (day 1) ([7]; males, 500 mg/kg daily oral): 692 μg/mL"h
- AUC0‐24 h (day 8/28) ([7]; males, 500 mg/kg daily oral): 44.9 μg/mL"h
- Induction of Cyp2c12 mRNA [8]: No induction
- Induction of Cyp2c13 mRNA [9]: No induction
- AUC ([10]; 1 mg/kg): 2370 ng·h/mL
- Cmax ([10]; 1 mg/kg): 410 ng/mL
- Tmax ([10]; 1 mg/kg): 2 h
- AUC ([10]; 10 mg/kg): 27500 ng·h/mL
- bioavailability ([10]; 10 mg/kg): 86%
- increase of Cyp2c11 mRNA levels vs control ([11]; 450 mg/kg and 1500 mg/kg, 4 weeks): about 50%
- Upregulation of Cyp2c11 mRNA ([11]; 450 mg/kg daily): 1.48 ± 0.48
- Upregulation of Cyp2c11 mRNA ([11]; 1500 mg/kg daily): 1.43 ± 0.55
- Upregulation of Cyp3a12 mRNA ([12]; female dogs, 5 mg/kg daily, relative to vehicle control): 2.84 ± 0.44
- Upregulation of Cyp3a12 mRNA ([12]; female dogs, 50 mg/kg daily, relative to vehicle control): 4.34 ± 0.61
- Upregulation of Cyp3a12 mRNA ([12]; female dogs, 500 mg/kg daily, relative to vehicle control, n = 2 only): 12.7 ^a
- increase in Cyp3a12 mRNA expression ([12]; female dogs): 12.7 fold
- Upregulation of Cyp3a12 mRNA ([12]; male dogs, 5 mg/kg daily, relative to vehicle control = 1.00): 1.63 ± 0.72
- Upregulation of Cyp3a12 mRNA ([12]; male dogs, 50 mg/kg daily, relative to vehicle control): 6.45 ± 1.71
- Upregulation of Cyp3a12 mRNA ([12]; male dogs, 500 mg/kg daily, relative to vehicle control): 18.6 ^b
- increase in Cyp3a12 mRNA expression ([12]; male dogs): 18.6 fold
- Upregulation of Cyp2c6 mRNA ([13]; female rats, 50 mg/kg daily, relative to vehicle control): 2.78 ± 0.95
- Upregulation of Cyp2c6 mRNA ([13]; female rats, 150 mg/kg daily, relative to vehicle control): 4.21 ± 0.51
- Upregulation of Cyp2c6 mRNA ([13]; female rats, 450 mg/kg daily, relative to vehicle control): 4.35 ± 1.54
- Upregulation of Cyp2c6 mRNA ([13]; female rats, 1500 mg/kg daily, relative to vehicle control): 3.29 ± 0.77
- Upregulation of Cyp2c6 mRNA ([13]; male rats, 50 mg/kg daily, relative to vehicle control = 1.00): 6.21 ± 1.02
- Upregulation of Cyp2c6 mRNA ([13]; male rats, 150 mg/kg daily, relative to vehicle control): 4.36 ± 1.96
- Upregulation of Cyp2c6 mRNA ([13]; male rats, 450 mg/kg daily, relative to vehicle control): 9.53 ± 1.26
- Upregulation of Cyp2c6 mRNA ([13]; male rats, 1500 mg/kg daily, relative to vehicle control): 9.20 ± 3.29
- change in CYP1A2 mRNA expression [14]: No change
- Upregulation of Cyp2c6 mRNA ([15]; 5 mg/kg daily): 1.92 ± 0.45
- Upregulation of Cyp2c6 mRNA ([15]; 15 mg/kg daily): 1.55 ± 1.21
- Upregulation of Cyp2c6 mRNA ([15]; 50 mg/kg daily): 3.08 ± 2.45
- AUC0‐24 h (day 1) ([16]; females, 50 mg/kg daily oral): 726 μg/mL"h
- AUC0‐24 h (day 8/28) ([16]; females, 50 mg/kg daily oral): 490 μg/mL"h
- AUC0‐24 h (day 1) ([16]; females, 150 mg/kg daily oral): 1160 μg/mL"h
- AUC0‐24 h (day 8/28) ([16]; females, 150 mg/kg daily oral): 776 μg/mL"h
- AUC0‐24 h (day 1) ([16]; females, 450 mg/kg daily oral): 1590 μg/mL"h
- AUC0‐24 h (day 8/28) ([16]; females, 450 mg/kg daily oral): 1280 μg/mL"h
- AUC0‐24 h (day 1) ([16]; females, 1500 mg/kg daily oral): 2500 μg/mL"h
- AUC0‐24 h (day 8/28) ([16]; females, 1500 mg/kg daily oral): 1590 μg/mL"h
- AUC0‐24 h (day 1) ([16]; males, 50 mg/kg daily oral): 213 μg/mL"h
- AUC0‐24 h (day 8/28) ([16]; males, 50 mg/kg daily oral): 114 μg/mL"h
- AUC0‐24 h (day 1) ([16]; males, 150 mg/kg daily oral): 382 μg/mL"h
- AUC0‐24 h (day 8/28) ([16]; males, 150 mg/kg daily oral): 200 μg/mL"h
- AUC0‐24 h (day 1) ([16]; males, 450 mg/kg daily oral): 595 μg/mL"h
- AUC0‐24 h (day 8/28) ([16]; males, 450 mg/kg daily oral): 327 μg/mL"h
- AUC0‐24 h (day 1) ([16]; males, 1500 mg/kg daily oral): 979 μg/mL"h
- AUC0‐24 h (day 8/28) ([16]; males, 1500 mg/kg daily oral): 365 μg/mL"h
